Compound activity from PubChem BioAssay.
In the library only some 3.9% were active in any assay of this set; here they are far more common.
ANO1 block: blocks the mouse calcium-activated chloride channel TMEM16A; AID 588511; actives 1.2% (n = 310,000); HEK293 TMEM16A/YFP iodide influx fluorescence, ionomycin; normalized B-score (activity score, 25-100; higher = stronger inhibition) at 10 µM; Q8BHY3;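 active = ratio plate-corrected score three or more library SD toward inhibition, starting fluorescence score within five deviations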;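 note: score derived from kinetic fluorescence span divided by baseline fluorescence per well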
Target sequence (Q8BHY3 whole entry, looked up): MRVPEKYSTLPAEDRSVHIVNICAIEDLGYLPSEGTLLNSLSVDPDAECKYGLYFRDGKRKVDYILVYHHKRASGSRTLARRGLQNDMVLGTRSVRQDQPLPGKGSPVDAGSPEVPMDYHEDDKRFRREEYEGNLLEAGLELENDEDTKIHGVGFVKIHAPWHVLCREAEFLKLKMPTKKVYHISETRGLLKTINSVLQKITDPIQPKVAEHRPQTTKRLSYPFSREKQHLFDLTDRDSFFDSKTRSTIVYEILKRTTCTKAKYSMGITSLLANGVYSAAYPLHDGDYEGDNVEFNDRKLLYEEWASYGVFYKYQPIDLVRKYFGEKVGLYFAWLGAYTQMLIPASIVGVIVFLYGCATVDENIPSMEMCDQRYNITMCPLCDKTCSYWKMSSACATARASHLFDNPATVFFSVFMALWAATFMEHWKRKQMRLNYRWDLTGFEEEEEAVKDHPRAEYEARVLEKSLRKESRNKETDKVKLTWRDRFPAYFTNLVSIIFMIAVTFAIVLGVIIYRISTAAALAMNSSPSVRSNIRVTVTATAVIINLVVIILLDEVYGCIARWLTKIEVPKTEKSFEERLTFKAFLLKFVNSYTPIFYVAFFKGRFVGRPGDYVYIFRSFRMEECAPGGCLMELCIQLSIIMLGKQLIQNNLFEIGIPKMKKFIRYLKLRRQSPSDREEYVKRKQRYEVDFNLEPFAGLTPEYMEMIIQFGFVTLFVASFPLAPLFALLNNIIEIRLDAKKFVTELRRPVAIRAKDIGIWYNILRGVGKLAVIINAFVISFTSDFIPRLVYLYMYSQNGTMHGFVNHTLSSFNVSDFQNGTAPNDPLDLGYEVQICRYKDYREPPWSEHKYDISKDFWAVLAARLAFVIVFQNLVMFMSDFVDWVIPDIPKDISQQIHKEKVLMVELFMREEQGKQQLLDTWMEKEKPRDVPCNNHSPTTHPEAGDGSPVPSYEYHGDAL
CRFR2-BP antag: blocks CRF-induced signaling of the CRF-BP/CRF-R2 complex; HEK293 CRF-R2/CRF-BP, CRF-induced calcium fluorescence; inhibition, % at 11.8 µM; actives 0.59% (n = 350,000); AID 588475;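 active = inhibition of the ligand-induced calcium signal above about 50% at the single tested concentration, limit read from the data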
CRFR2-BP ag: CRF-BP/CRF-R2 complex agonism; HEK293 CRF-R2/CRF-BP, calcium dye fluorescence (FLIPR); percent of saturating CRF peptide response; activation, % at 13.2 µM; actives 0.46% (n = 350,000);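 active = activation of at least 50%, plus an integration ratio under a set limit after plate pattern correction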
ANO1 activ: activates or potentiates the mouse TMEM16A chloride channel | actives 0.3% (n = 340,000) | HEK293 TMEM16A/YFP-H148Q/I152L, iodide quench fluorescence; hits give low values | B-score at 10 µM | Q8BHY3;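 active = fluorescence-ratio B-score plate-corrected deviation score at least 3 library SD below zero, with starting fluorescence score within 5 deviations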;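 note: channel opened by trigger with iodide after compound preincubation; score built on the fluorescence ratio of max minus min over baseline; more negative score means more quench and so TMEM16A activation or potentiation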
TAAR1 ag: human TAAR1 agonism; Q96RJ0; CHO RD-HGA16 TAAR1, Fluo-8 calcium fluorescence; vehicle wells 0%, saturating PEA agonist 100%; activation, % at 3 µM; actives 0.99% (n = 360,000);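 active = activation above the mean activation of all test compounds in the run plus 3 SD, cut at about 38% in these data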
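Test system: RD-HGA16 (CHO) cells co-expressing Gα16 and hTAAR1 / Benchmarks: DMSO vehicle as 0%, PEA at EC100 as 100% / Repeats: no replicates (n 1) / Measure: % activation from peak over basal fluorescence ratio, DMSO-to-PEA scaled / Timing: 17-24 h plating, Fluo-8 75 min 37 °C, 30 min RT / Technique: kinetic Fluo-8 calcium fluorescence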
TAAR1 antag: antagonists of human TAAR1. CHO RD-HGA16 TAAR1, Fluo-8 calcium fluorescence, antagonist. actives 1.5% (n = 360,000). inhibition, % at 3 µM;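 active = inhibition above a per-plate cutoff, the mean inhibition of test compounds on that plate plus 3 SD, cut at about 49% in these data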
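System: CHO RD-HGA16 cells bearing hTAAR1. Reagent: EC80 β-phenethylamine stimulus. Schedule: seeding 17-24 h prior, 75-min 37 °C, 30-min RT dye loading. Signal: Fluo-8 intracellular calcium dye fluorescence, real-time kinetic reads. Read-out: % inhibition from peak post-agonist over basal fluorescence ratio. Benchmarks: vehicle wells and EC80 agonist wells. Replicates: n of 1.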
A number is an active result; 0 = inactive; - = no result shown.

SMILES	ANO1 block	CRFR2-BP antag	CRFR2-BP ag	ANO1 activ	TAAR1 ag	TAAR1 antag
CC(C)=CC(=O)NCCc1ccccc1	0	0	0	0	42	0
O=C(N/N=C/c1c(O)ccc2ccccc12)c1cccc(C(F)(F)F)c1	0	0	208	0	58	62
COc1cccc(-c2nn(-c3ccc(C)cc3)cc2C(=O)N2CCN(C3CCS(=O)(=O)C3)CC2)c1 (stereo not given)	-	0	0	0	0	0
CCN(CC)c1ccc(S(=O)(=O)N2CCOCC2)cc1NC(=O)CSC(=S)N1CCCC1	0	0	0	0	0	0
Cc1ccc(/C=N/NC(=O)c2nnn(-c3nonc3N)c2-c2ccccc2)o1	0	0	0	0	43	0
COC(=O)[C@H](Cc1ccccc1)N1Cc2ccccc2Oc2cc(Br)ccc2S1(=O)=O	-	-	-	-	0	0
CN(C(=O)c1cccc(NC(=O)Cc2ccc(NC(=O)C3CCN(C(=O)C4CCCCC4)CC3)cc2)c1)C1CCCC1	-	0	0	-	0	0
COc1ccc(-c2noc(CCCC(=O)NCCc3ccccc3)n2)cc1OC	0	0	0	0	58.3	0
CC1CN(C(=O)c2ccc(S(=O)(=O)Nc3cccc(C(F)(F)F)c3)cc2)CC(C)O1 (stereo not given)	0	0	0	0	58.9	0
CCC(CC)NC(=O)CC(c1ccccc1)c1ccccc1	0	71	0	0	0	0
Cc1nc(SCc2nc3ccccc3[nH]2)c2oc3ccccc3c2n1	0	0	0	0	0	0
O=C(CSc1nc(=O)n(CCCN2CCOCC2)c2c1CCCC2)Nc1cccc(F)c1	0	0	0	0	0	0
O=C(NCCN1CCN(C(=O)NC2CCCCC2)CC1)NC1CCCCC1	0	67	0	0	0	0
N#C/C(=N\O)c1nc2ccccc2s1	0	0	0	0	0	0
O=C(Nc1ccn(Cc2c(F)c(F)c(F)c(F)c2F)n1)c1ccc(COc2ccccc2Cl)cc1	0	0	0	0	0	0
COc1cc(Cl)c(C)cc1NC(=O)CSc1cc(Cl)ccc1Cl	100	0	0	0	0	0
O=C(COC(=O)C1(c2ccc(F)cc2)CCCC1)NCc1ccc2c(c1)OCO2	0	61.8	0	0	0	0
COc1cc(C(=O)O/N=C2/C=C(C)C(=O)C=C2C)cc(OC)c1OC	0	0	0	0	0	0
O=C(CCN1C(=O)/C(=C\c2cccc(Br)c2)SC1=S)N1CCOCC1	0	64	0	0	0	0
CCOc1ccc(C(CC(=O)O)NC(=O)c2ccco2)cc1OC (stereo not given)	0	0	0	0	0	0
CC1=C/C(=N\OS(=O)(=O)c2ccccc2)C(C)=CC1=O	100	0	69	-6.4	-	-
COc1ccccc1N1CCN(C(=O)c2cn(Cc3ccccc3)nc2-c2cccnc2)CC1	-	0	0	0	47	0
Cc1onc(-c2ccccc2)c1C(=O)NC(=S)NNC(=O)c1ccc(O)cc1O	0	0	0	0	0	0
N#C/C(=C\c1c(F)cccc1Cl)C(=O)NC1CC1	0	0	0	0	0	0
O=C(O)c1cccc(C(=O)O)c1S(=O)Cc1ccccc1 (stereo not given)	-	-	-	-	0	0
SMILES	ANO1 block	CRFR2-BP antag	CRFR2-BP ag	ANO1 activ	TAAR1 ag	TAAR1 antag
CCN1C(Nc2ccccc2)=NC[C@@H]1Cc1ccccc1	0	0	0	0	0	0
Cc1ncsc1C(=O)N1CCCC(C(=O)c2ccc3ccccc3c2)C1 (stereo not given)	0	60.2	0	0	0	0
COc1ccccc1NS(=O)(=O)c1ccc(N/N=C/c2c(C)nn(-c3ccccc3)c2N2CCCC2)c([N+](=O)[O-])c1	0	55.7	0	0	0	0
CCOC(=O)C1CCCN(S(=O)(=O)c2ccc(C)cc2)C1 (stereo not given)	0	0	0	0	0	0
Brc1ccc2ncnc(NCc3ccccc3)c2c1	0	0	0	0	0	0
O=C(Nc1ccc([N+](=O)[O-])cc1)Nc1ccc(N2CCOCC2)c2nonc12	100	0	0	0	0	0
